Results: ChEMBL document CHEMBL2346664, “Synthesis, characterization and in vitro anticancer evaluation of novel 1,2,4-triazolin-3-one derivatives” (2013)

Legend:
Format in all cases: functional
[1] = test system: SN12C; assay: Growth inhibition of human SN12C cells after 48 hrs by sulforhodamine B assay
[2] = Growth inhibition of human NCI-ADR-RES cells assessed as cell growth at 10 '-8 M after 48 hrs by sulforhodamine B assay; details: read-out: Activity
[3] = test system: MDA-MB-468; assay: Growth inhibition of human MDA-MB-468 cells assessed as cell growth at 10 '-5 M after 48 hrs by sulforhodamine B assay; details: MDA-MB-468, 48 h, read-out: Activity
[4] = test system: SW-620; assay: Growth inhibition of human SW620 cells assessed as cell growth at 10 '-8 M after 48 hrs by sulforhodamine B assay; details: SW-620, 48 h, read-out: Activity
[5] = Growth inhibition of human EKVX cells assessed as growth inhibition at 10 uM after 48 hrs by sulforhodamine B assay; details: read-out: GI
[6] = test system: SF-295; assay: Growth inhibition of human SF295 cells assessed as cell growth at 10 '-7 M after 48 hrs by sulforhodamine B assay; details: SF-295, 48 h, read-out: Activity
[7] = test system: T47D; assay: Growth inhibition of human T47D cells assessed as cell growth at 10 '-4 M after 48 hrs by sulforhodamine B assay; details: read-out: Activity
[8] = test system: PC-3; assay: Growth inhibition of human PC3 cells after 48 hrs by sulforhodamine B assay; details: PC-3, 48 h
[9] = test system: SW-620; assay: Growth inhibition of human SW620 cells assessed as cell growth at 10 '-6 M after 48 hrs by sulforhodamine B assay; details: SW-620, 48 h, read-out: Activity
[10] = test system: UACC-62; assay: Growth inhibition of human UACC62 cells assessed as cell growth at 10 '-5 M after 48 hrs by sulforhodamine B assay; details: UACC-62, 48 h, read-out: Activity
[11] = test system: SF-539; assay: Growth inhibition of human SF539 cells assessed as cell growth at 10 '-4 M after 48 hrs by sulforhodamine B assay; details: SF-539, 48 h, read-out: Activity
[12] = test system: SK-MEL-28; assay: Growth inhibition of human SK-MEL-28 cells after 48 hrs by sulforhodamine B assay; details: SK-MEL-28, 48 h
[13] = test system: OVCAR-8; assay: Growth inhibition of human OVCAR8 cells assessed as cell growth at 10 '-5 M after 48 hrs by sulforhodamine B assay; details: OVCAR-8, 48 h, read-out: Activity
[14] = test system: DU-145; assay: Growth inhibition of human DU145 cells assessed as cell growth at 10 '-4 M after 48 hrs by sulforhodamine B assay; details: DU-145, 48 h, read-out: Activity
[15] = test system: T47D; assay: Growth inhibition of human T47D cells after 48 hrs by sulforhodamine B assay
[16] = test system: K562; assay: Growth inhibition of human K562 cells assessed as cell growth at 10 '-5 M after 48 hrs by sulforhodamine B assay; details: K562, 48 h, read-out: Activity
[17] = test system: HCT-15; assay: Growth inhibition of human HCT15 cells assessed as growth inhibition at 10 uM after 48 hrs by sulforhodamine B assay; details: HCT-15, 48 h, read-out: GI
[18] = test system: M14; assay: Growth inhibition of human M14 cells after 48 hrs by sulforhodamine B assay; details: M14, 48 h
How it was run: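 NCI 60-cell-line five-dose screen. Cells were plated at 5,000–40,000/well by doubling time and grown 24 h at 37 °C, 5% CO2. Time-zero plates were TCA-fixed. Drug from DMSO stock was tested at 0.01, 0.1, 1, 10 and 100 µM final for 48 h continuous exposure. Read-out was SRB at 515 nm. GI50 is the concentration giving 50% reduction in net protein increase versus untreated control.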

[19] = test system: UACC-62; assay: Growth inhibition of human UACC62 cells assessed as cell growth at 10 '-4 M after 48 hrs by sulforhodamine B assay; details: UACC-62, 48 h, read-out: Activity
[20] = test system: TK-10; assay: Growth inhibition of human TK10 cells after 48 hrs by sulforhodamine B assay; details: TK-10, 48 h
[21] = test system: 786-0; assay: Growth inhibition of human 786-0 cells assessed as cell growth at 10 '-4 M after 48 hrs by sulforhodamine B assay; details: 786-0, 48 h, read-out: Activity
How it was run: (§1)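 Percent growth at each of the five concentrations of the 48 h continuous-exposure NCI SRB screen. Drug stocks were in DMSO at 400× the top final concentration and diluted in medium with gentamicin. Growth was calculated as [(Ti-Tz)/(C-Tz)]×100 when Ti ≥ Tz, or [(Ti-Tz)/Tz]×100 when Ti < Tz. Tz plates were fixed at drug addition; untreated wells served as control. Absorbance was read at 515 nm.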

[22] = test system: OVCAR-5; assay: Growth inhibition of human OVCAR5 cells assessed as cell growth at 10 '-4 M after 48 hrs by sulforhodamine B assay; details: OVCAR-5, 48 h, read-out: Activity
[23] = test system: OVCAR-8; assay: Growth inhibition of human OVCAR8 cells assessed as cell growth at 10 '-6 M after 48 hrs by sulforhodamine B assay; details: OVCAR-8, 48 h, read-out: Activity
[24] = test system: SK-MEL-28; assay: Growth inhibition of human SK-MEL-28 cells assessed as cell growth at 10 '-8 M after 48 hrs by sulforhodamine B assay; details: SK-MEL-28, 48 h, read-out: Activity
[25] = test system: T47D; assay: Growth inhibition of human T47D cells assessed as cell growth at 10 '-6 M after 48 hrs by sulforhodamine B assay; details: read-out: Activity
[26] = test system: ACHN; assay: Growth inhibition of human ACHN cells assessed as cell growth at 10 '-7 M after 48 hrs by sulforhodamine B assay; details: read-out: Activity; how it was run: as §1
[27] = test system: UACC-257; assay: Growth inhibition of human UACC257 cells assessed as cell growth at 10 '-4 M after 48 hrs by sulforhodamine B assay; details: UACC-257, 48 h, read-out: Activity
[28] = test system: ACHN; assay: Growth inhibition of human ACHN cells assessed as growth inhibition at 10 uM after 48 hrs by sulforhodamine B assay; details: read-out: GI
How it was run: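 Percent growth inhibition from the single 10^-5 M NCI-60 screen, reported as 100 minus growth percent. Growth percent was measured after 48 h drug exposure at 37 °C, 5% CO2, using TCA fixation, SRB staining and absorbance at 515 nm, against untreated controls and time-zero plates.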

[29] = test system: LOX IMVI; assay: Growth inhibition of human LOXIMVI cells assessed as cell growth at 10 '-6 M after 48 hrs by sulforhodamine B assay; details: read-out: Activity
[30] = test system: SF-295; assay: Growth inhibition of human SF295 cells assessed as growth inhibition at 10 uM after 48 hrs by sulforhodamine B assay; details: SF-295, 48 h, read-out: GI
[31] = test system: IGROV-1; assay: Growth inhibition of human IGROV1 cells assessed as cell growth at 10 '-6 M after 48 hrs by sulforhodamine B assay; details: IGROV-1, 48 h, read-out: Activity
[32] = test system: MCF7; assay: Growth inhibition of human MCF7 cells assessed as cell growth at 10 '-4 M after 48 hrs by sulforhodamine B assay; details: MCF7, 48 h, read-out: Activity
[33] = read-out: LD50 (the source's name)

Cc1cc(=O)oc2cc(OCCn3c(C)nn(-c4ccc(Cl)cc4)c3=O)ccc12
GI50 [1]: 5.54 µM | TGI [1]: > 1 µM | CC50 [1, 33]: > 1 µM | growth at 0.01 µM [2]: 102% | growth at 10 µM [3]: 15% | growth at 0.01 µM [4]: 99% | inhibition of growth at 10 µM [5]: 41.3% | growth at 0.1 µM [6]: 85% | growth at 100 µM [7]: 36% | GI50 [8]: 8.13 µM | TGI [8]: > 1 µM | CC50 [8, 33]: > 1 µM | growth at 1 µM [9]: 68% | growth at 10 µM [10]: 24% | growth at 100 µM [11]: -12% | GI50 [12]: 3.13 µM | TGI [12]: > 1 µM | CC50 [12, 33]: > 1 µM | growth at 10 µM [13]: 31% | growth at 100 µM [14]: 10% | GI50 [15]: 7.55 µM | TGI [15]: > 1 µM | CC50 [15, 33]: > 1 µM | growth at 10 µM [16]: 23% | inhibition of growth at 10 µM [17]: 82.3% | GI50 [18]: 2.36 µM | TGI [18]: > 1 µM | CC50 [18, 33]: > 1 µM | growth at 100 µM [19]: 30% | GI50 [20]: 1.34 µM | TGI [20]: 8.84 µM | CC50 [20, 33]: > 1 µM | growth at 100 µM [21]: 15% | growth at 100 µM [22]: 45% | growth at 1 µM [23]: 97% | growth at 0.01 µM [24]: 105% | growth at 1 µM [25]: 89% | growth at 0.1 µM [26]: 106% | growth at 100 µM [27]: 53% | inhibition of growth at 10 µM [28]: 58.1% | growth at 1 µM [29]: 74% | inhibition of growth at 10 µM [30]: 86% | growth at 1 µM [31]: 93% | growth at 100 µM [32]: 21%
